The target in experiment [1] is T1, Transient receptor potential cation channel subfamily V member 1 (Rattus norvegicus, UniProt O35433). The experiment in a line: Displacement of [3H]RTX from rat TRPV1 expressed in CHO cells. The format is cell-based. The essentials: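 Competitive binding against [3H]RTX on rat TRPV1 heterologously expressed in CHO cells. Affinity reported as Ki (nM). Values are mean ± SEM from 3 or more experiments.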
Background: Displacement assays read how much labelled ligand stays bound in the presence of the test substance.

Experiment [2] deals with T1, Transient receptor potential cation channel subfamily V member 1. The experiment in a line: Agonist activity at rat TRPV1 expressed in CHO cells by 45Ca2+ uptake assay. Type of experiment: functional, cell-based.
For experiment [3] the target is unchanged. The experiment in a line: Antagonist activity at rat TRPV1 expressed in CHO cells by 45Ca2+ uptake assay.

T1 sequence (O35433 whole entry): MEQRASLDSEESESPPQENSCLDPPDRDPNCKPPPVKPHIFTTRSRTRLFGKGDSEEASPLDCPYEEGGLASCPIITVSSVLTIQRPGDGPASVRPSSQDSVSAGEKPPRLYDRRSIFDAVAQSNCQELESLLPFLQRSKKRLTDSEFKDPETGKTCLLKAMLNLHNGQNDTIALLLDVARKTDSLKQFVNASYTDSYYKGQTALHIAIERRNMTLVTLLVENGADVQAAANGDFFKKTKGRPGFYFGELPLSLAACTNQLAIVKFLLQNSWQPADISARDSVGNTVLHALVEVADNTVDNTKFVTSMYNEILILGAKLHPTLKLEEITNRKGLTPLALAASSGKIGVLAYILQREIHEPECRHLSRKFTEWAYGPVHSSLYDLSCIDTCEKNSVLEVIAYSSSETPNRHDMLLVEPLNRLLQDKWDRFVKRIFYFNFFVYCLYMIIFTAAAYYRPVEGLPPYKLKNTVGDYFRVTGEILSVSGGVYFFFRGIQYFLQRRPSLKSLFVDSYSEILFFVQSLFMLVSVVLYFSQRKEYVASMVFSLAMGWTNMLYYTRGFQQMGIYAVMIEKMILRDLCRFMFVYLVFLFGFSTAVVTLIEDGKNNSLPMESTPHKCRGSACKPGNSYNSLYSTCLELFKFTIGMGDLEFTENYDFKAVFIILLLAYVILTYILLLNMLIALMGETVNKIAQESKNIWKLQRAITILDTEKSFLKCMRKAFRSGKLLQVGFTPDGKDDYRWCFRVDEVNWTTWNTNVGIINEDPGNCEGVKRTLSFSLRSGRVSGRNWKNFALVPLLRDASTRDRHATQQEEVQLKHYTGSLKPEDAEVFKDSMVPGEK

For orientation: Ki means a measure of affinity in units of concentration, obtained from inhibition or displacement. With `CC(C(=O)NCC=C(c1ccc(Cl)cc1)c1ccc(Cl)cc1)c1ccc(NS(C)(=O)=O)c(F)c1` (centres undefined), the Ki is 29.6 nM in experiment [1] (read-out: Ki) and 24.5 nM in experiment [3]. Further, in experiment [2], the EC50 result is reported as “Not Active”. For the compound `CC(C(=O)NCc1ccc(Cl)c(Cl)c1)c1ccc(NS(C)(=O)=O)c(F)c1` (centres undefined), the EC50 result in experiment [2] is recorded as “Not Active”. The same measure, in the same setting: the entry for `CC(C(=O)NC(c1ccccc1)c1ccccc1)c1ccc(NS(C)(=O)=O)c(F)c1` (centres undefined) is “Not Active”; for `COc1cc(C2(C(=O)NCc3ccc(C(C)(C)C)cc3)CC2)ccc1NS(C)(=O)=O` it is “Not Active”. On to `CC(C(=O)NCc1ccc(-c2ccccc2)cc1)c1ccc(NS(C)(=O)=O)c(F)c1` (centres undefined), for which the EC50 result in experiment [2] is “Not Active”. Still for that read-out and setting: the entry for `CC(C(=O)NOCc1ccccc1)c1ccc(NS(C)(=O)=O)c(F)c1` (centres undefined) is “Not Active”. Consider `CC(C)(C)c1ccc(CNC(=O)C(C)(C)c2ccc(NS(C)(=O)=O)cc2)cc1`, for which, in experiment [1] (read-out: Ki), the Ki amounted to 430 nM. In experiment [2], the EC50 entry is “Not Active”. `Cc1ccc(CNC(=O)C(C)c2ccc(NS(C)(=O)=O)c(F)c2)cc1` (centres undefined): the inhibition constant (Ki) in experiment [1] (read-out: Ki) was determined as 3100 nM; in experiment [3] it was 930 nM. Moreover, the EC50 entry in experiment [2] is given as “Not Active”. With `CC(C(=O)NCCc1ccc(C(C)(C)C)cc1)c1ccc(NS(C)(=O)=O)c(F)c1` (centres undefined), the EC50 result in experiment [2] is reported as “Not Active”. Take `CC(C(=O)NCCC(c1ccc(F)cc1)c1ccc(F)cc1)c1ccc(NS(C)(=O)=O)c(F)c1` (centres undefined): the Ki turned out to be 79 nM in experiment [1] (read-out: Ki) and 24.8 nM in experiment [3]. Moreover, the EC50 result in experiment [2] is “Not Active”.

As to `CC(C(=O)NCC1CC1(c1ccccc1)c1ccccc1)c1ccc(NS(C)(=O)=O)c(F)c1` (centres undefined), the inhibitory constant (Ki) in experiment [1] (read-out: Ki) turned out to be 188 nM; in experiment [3] it was 148 nM. In experiment [2], the EC50 result is on record as “Not Active”.

With `CC(C(=O)NCCN(c1ccccc1)c1ccccc1)c1ccc(NS(C)(=O)=O)c(F)c1` (centres undefined), the figures for the Ki in experiment [1] (read-out: Ki) and in experiment [3] were 115 nM and 47 nM, respectively. In addition, the EC50 result in experiment [2] is on record as “Not Active”. For `CC(NC(=O)CCc1ccc(C(C)(C)C)cc1)c1ccc(NS(C)(=O)=O)c(F)c1` (centres undefined), the EC50 result in experiment [2] was “Not Active”.

Consider `Cc1ccc(CCCNC(=O)[C@@H](C)c2ccc(NS(C)(=O)=O)c(F)c2)cc1C`, for which the Ki in experiment [1] (read-out: Ki) was 257 nM. Also, in experiment [2], the EC50 entry is reported as “Not Active”.

Turning to `Cc1ccc(C(CCNC(=O)C(C)c2ccc(NS(C)(=O)=O)c(F)c2)c2ccc(C)cc2)cc1` (centres undefined), the Ki in experiment [1] (read-out: Ki) was 96 nM; in experiment [3] it was 32.1 nM. Moreover, in experiment [2], the EC50 result is reported as “Not Active”. For `CC(C(=O)NC/C=C/c1ccc(Cl)cc1)c1ccc(NS(C)(=O)=O)c(F)c1` (centres undefined), the EC50 result in experiment [2] was “Not Active”. In the case of `CC(NC(=O)/C=C/c1ccc(C(C)(C)C)cc1)c1ccc(NS(C)(=O)=O)c(F)c1` (centres undefined), the EC50 result in experiment [2] is “Not Active”. As for `CC(C(=O)NCC=C1c2ccccc2C=Cc2ccccc21)c1ccc(NS(C)(=O)=O)c(F)c1` (centres undefined), the Ki in experiment [1] (read-out: Ki) amounted to 117 nM; in experiment [3], 163 nM. In addition, the EC50 result in experiment [2] is recorded as “Not Active”. Consider `CC(C(=O)NCc1ccc(C(C)(C)C)cc1C#N)c1ccc(NS(C)(=O)=O)c(F)c1` (centres undefined), for which the Ki turned out to be 44 nM in experiment [1] (read-out: Ki) and 40 nM in experiment [3]. In addition, the EC50 entry in experiment [2] is reported as “Not Active”. For the compound `CC(C(=O)NCc1ccc(Cl)cc1)c1ccc(NS(C)(=O)=O)c(F)c1` (centres undefined), the EC50 entry in experiment [2] is listed as “Not Active”. Regarding `CC(C(=O)NCc1ccc(Br)cc1)c1ccc(NS(C)(=O)=O)c(F)c1` (centres undefined), the inhibition constant (Ki) in experiment [1] (read-out: Ki) was found to be 412 nM; in experiment [3], 250 nM. In addition, the EC50 entry in experiment [2] is “Not Active”.

For `CC(C(=O)NCc1ccc(C2CCCCC2)cc1)c1ccc(NS(C)(=O)=O)c(F)c1` (centres undefined), the inhibitory constant (Ki) in experiment [1] (read-out: Ki) amounted to 138 nM; in experiment [3], 43 nM. Also, in experiment [2], the EC50 entry was “Not Active”.

Regarding `CC(C(=O)NC1CCCc2ccccc21)c1ccc(NS(C)(=O)=O)c(F)c1` (centres undefined), in experiment [2], the EC50 result is “Not Active”.

Take `CC(C(=O)NCc1ccc(C(C)(C)C)cc1Br)c1ccc(NS(C)(=O)=O)c(F)c1` (centres undefined): the inhibition constant (Ki) in experiment [1] (read-out: Ki) came out at 47 nM; in experiment [3], 12.7 nM. Also, in experiment [2], the EC50 result is “Not Active”. `Cc1ccc(CCCNC(=O)[C@H](C)c2ccc(NS(C)(=O)=O)c(F)c2)cc1C`: in experiment [2], the EC50 result is recorded as “Not Active”. As for `CC(C(=O)NCc1ccc(C2CC2)cc1)c1ccc(NS(C)(=O)=O)c(F)c1` (centres undefined), the values for the Ki in experiment [1] (read-out: Ki) and in experiment [3] were 411 nM and 55.5 nM, respectively. In experiment [2], the EC50 result is recorded as “Not Active”. With `CC(C)(C)c1ccc(CNC(=O)C(C)(C)c2ccc(NS(C)(=O)=O)c(F)c2)cc1`, in experiment [2], the EC50 result was “Not Active”. Turning to `CC(C(=O)NCC(c1ccccc1)c1ccccc1)c1ccc(NS(C)(=O)=O)c(F)c1` (centres undefined), the EC50 result in experiment [2] is “Not Active”. Consider `Cc1ccc(CCCNC(=O)C(C)c2ccc(NS(C)(=O)=O)c(F)c2)cc1C` (racemic), for which the results for the Ki in experiment [1] (read-out: Ki) and in experiment [3] were 413 nM and 97 nM, respectively. Moreover, the EC50 result in experiment [2] is reported as “Not Active”.

In the case of `CC(C(=O)NCC=C(c1ccc(F)cc1)c1ccc(F)cc1)c1ccc(NS(C)(=O)=O)c(F)c1` (centres undefined), in experiment [2], the EC50 entry is reported as “Not Active”.

Take `COc1cc(C(C)(C)C(=O)NCc2ccc(C(C)(C)C)cc2)ccc1NS(C)(=O)=O`: the inhibitory constant (Ki) in experiment [1] (read-out: Ki) came to 414 nM; in experiment [3] it was 707 nM. Further, the EC50 entry in experiment [2] was “Not Active”. Take `CC(C(=O)NCCC(c1ccccc1)c1ccccc1)c1ccc(NS(C)(=O)=O)c(F)c1` (centres undefined): the Ki in experiment [1] (read-out: Ki) was 130 nM. Also, the EC50 entry in experiment [2] is “Not Active”.

`Cc1ccc(/C=C/CNC(=O)C(C)c2ccc(NS(C)(=O)=O)c(F)c2)cc1C` (centres undefined): the EC50 entry in experiment [2] is “Not Active”. Turning to `COc1ccc(CNC(=O)C(C)c2ccc(NS(C)(=O)=O)c(F)c2)cc1` (centres undefined), the values for the Ki in experiment [1] (read-out: Ki) and in experiment [3] were 7800 nM and 5350 nM, respectively. The EC50 entry in experiment [2] is recorded as “Not Active”. For the compound `CC(NC(=O)Cc1ccc(C(C)(C)C)cc1)c1ccc(NS(C)(=O)=O)c(F)c1` (centres undefined), the Ki in experiment [1] (read-out: Ki) worked out at 2100 nM. The EC50 entry in experiment [2] was “Not Active”. Regarding `Cc1ccc(C(=CCNC(=O)C(C)c2ccc(NS(C)(=O)=O)c(F)c2)c2ccc(C)cc2)cc1` (centres undefined), the Ki in experiment [1] (read-out: Ki) came out at 30.9 nM. Further, the EC50 entry in experiment [2] is recorded as “Not Active”. Turning to `Cc1ccc(C(CCNC(=O)C(C)c2ccc(NS(C)(=O)=O)c(F)c2)c2ccc(F)cc2)cc1` (centres undefined), the inhibition constant (Ki) was 121 nM in experiment [1] (read-out: Ki) and 31 nM in experiment [3]. Also, the EC50 result in experiment [2] is “Not Active”.

`CC(C)(C)c1ccc(CNC(=O)C2(c3ccc(NS(C)(=O)=O)cc3)CC2)cc1`: the EC50 result in experiment [2] is on record as “Not Active”. For the compound `CC(C(=O)NCc1ccc(C2CCCC2)cc1)c1ccc(NS(C)(=O)=O)c(F)c1` (centres undefined), the values for the inhibition constant (Ki) in experiment [1] (read-out: Ki) and in experiment [3] were 93 nM and 20.8 nM, respectively. In addition, in experiment [2], the EC50 entry was “Not Active”. In the case of `CC(C(=O)NCC=C1c2ccccc2CCc2ccccc21)c1ccc(NS(C)(=O)=O)c(F)c1` (centres undefined), the EC50 entry in experiment [2] is recorded as “Not Active”. Same read-out and setting: under `CC(C)c1ccc(CNC(=O)C(C)c2ccc(NS(C)(=O)=O)c(F)c2)cc1` (centres undefined) stands “Not Active”.

Turning to `CC(C(=O)NCc1ccc(I)cc1)c1ccc(NS(C)(=O)=O)c(F)c1` (centres undefined), the Ki in experiment [1] (read-out: Ki) was 502 nM; in experiment [3], 107 nM. Also, the EC50 entry in experiment [2] was “Not Active”. As to `CC(C)(C)c1ccc(CNC(=O)C2(c3ccc(NS(C)(=O)=O)c(F)c3)CC2)cc1`, the Ki entry in experiment [1] (cho) was “Not Active”. The EC50 result in experiment [2] is given as “Not Active”.

In the case of `CC(C(=O)NCc1ccc(C2C=CCC2)cc1)c1ccc(NS(C)(=O)=O)c(F)c1` (centres undefined), the values for the inhibition constant (Ki) in experiment [1] (read-out: Ki) and in experiment [3] were 162 nM and 15 nM, respectively. The EC50 entry in experiment [2] is reported as “Not Active”. Consider `CC(C(=O)NCc1ccc(C(F)(F)F)cc1)c1ccc(NS(C)(=O)=O)c(F)c1` (centres undefined), for which the EC50 entry in experiment [2] is recorded as “Not Active”.
